From ChEMBL document CHEMBL4321808, “Heteroaryl Phosphonates as Noncovalent Inhibitors of Both Serine- and Metallocarbapenemases” (J Med Chem, 2019)
Values after ≈ are worked out from the molar mass of the structure shown.

Experiments:
[1] = Inhibition of N-terminal 6x-His/Sumo-tagged NDM-1 (29 to 270 residues) (unknown origin) expressed in Escherichia coli BL21 (DE3) assessed as reduction in nitrocefin hydrolysis by spectrophotometry; design: species or system Bacteria
Method in brief: (§1)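 Metallo-enzyme assay in 50 mM HEPES pH 7.2 with 50 µM zinc sulfate, 0.01% Triton X-100 and 20 µg/mL BSA, 37 °C. NDM-1 was construct 1 with the His/SUMO tag cleaved, at 2 nM; VIM-2 had its His tag TEV-cleaved, at 0.5 nM.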

[2] = Inhibition of N-terminal 6x-His-tagged VIM-2 (unknown origin) expressed in Escherichia coli Rosetta 2 (DE3) assessed as reduction in nitrocefin hydrolysis by spectrophotometry; design: species or system Bacteria
Method in brief: as §1, with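 “nM. Nitrocefin hydrolysis read at 486 nm; IC50 from sigmoidal fit, Ki by Cheng-Prusoff; mostly duplicate.” for “nM.”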

Enterobacter cloacae [3] = test: Inhibition of NDM-1 in Enterobacter cloacae 5981 assessed as potentiation of imipenem-induced antimicrobial activity by measuring imipenem MIC incubated for 18 to 20 hrs by CLSI based method (reference value: 2 ug/ml)
Method in brief: (§2)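 CLSI broth microdilution in MHBII. […] Inoculum about 5×10^5 CFU per well, incubated at 35 °C for 18–20 h. Imipenem MIC read as absence of visible growth.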

Klebsiella pneumoniae [4] = test: Antimicrobial activity against Klebsiella pneumoniae 5979 expressing NDM1 assessed as inhibition of microbial growth incubated for 18 to 20 hrs by CLSI based method; type: organism-based
Method in brief: (§3)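 CLSI broth microdilution in MHBII. Compound tested alone in serial two-fold dilutions, 128–0.12 µg/mL. Inoculum was set to 0.5 McFarland and diluted to about 5×10^5 CFU per well. Plates incubated at 35 °C for 18–20 h. MIC read as the lowest concentration with no visible growth; an un-inoculated plate served as solubility control.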

Escherichia coli [5] = test: Inhibition of NDM-1 in Escherichia coli 5980 assessed as potentiation of imipenem-induced antimicrobial activity by measuring imipenem MIC incubated for 18 to 20 hrs by CLSI based method (reference value: 8 ug/ml); method in brief: as §2
Escherichia coli [6] = test: Antimicrobial activity against Escherichia coli 5980 expressing NDM1 assessed as inhibition of microbial growth incubated for 18 to 20 hrs by CLSI based method; type: organism-based; method in brief: as §3
Klebsiella pneumoniae [7] = conditions: 4683
[8] = Inhibition of N-terminal 6x-His-tagged Klebsiella pneumoniae KPC2 (25 to 293 residues) assessed as reduction in nitrocefin hydrolysis by spectrophotometry
Method in brief: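 Purified recombinant KPC-2 at 1 nM in 100 mM Tris-HCl pH 7.0 with 0.01% Triton X-100, 37 °C, reaction started by enzyme. IC50 from sigmoidal fit; Ki by Cheng-Prusoff using the nitrocefin Km. Run in duplicate, or once or in triplicate for some compounds.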

[9] = Kinetic solubility in pH 7.4 PBS; type: physicochemical; conditions: buffer
Klebsiella pneumoniae [10] = test: Antimicrobial activity against Klebsiella pneumoniae 4683 expressing KPC2 assessed as inhibition of microbial growth incubated for 18 to 20 hrs by CLSI based method; type: organism-based; method in brief: as §3
Enterobacter cloacae [11] = test: Antimicrobial activity against Enterobacter cloacae 5981 expressing NDM1 assessed as inhibition of microbial growth incubated for 18 to 20 hrs by CLSI based method; type: functional; method in brief: as §3
[12] = molecular target: Metallo-beta-lactamase type 2 (Klebsiella pneumoniae) (UniProt C7C422); test: Inhibition of NDM-1 in Klebsiella pneumoniae 5979 assessed as potentiation of imipenem-induced antimicrobial activity by measuring imipenem MIC incubated for 18 to 20 hrs by CLSI based method (reference value: <[…] ug/ml)
[13] = molecular target: Beta-lactamase VIM-2 (Pseudomonas aeruginosa) (UniProt Q9K2N0); conditions: 4698
Pseudomonas aeruginosa = test: Antimicrobial activity against Pseudomonas aeruginosa 4698 expressing VIM2 assessed as inhibition of microbial growth incubated for 18 to 20 hrs by CLSI based method; type: organism-based; method in brief: as §3
[14] = Permeability in MDCK-MDR1 cells assessed as drug recovery; type: ADME, cell-based, Canis lupus familiaris; conditions: dog

Chain of Metallo-beta-lactamase type 2 (Klebsiella pneumoniae) (C7C422 whole entry): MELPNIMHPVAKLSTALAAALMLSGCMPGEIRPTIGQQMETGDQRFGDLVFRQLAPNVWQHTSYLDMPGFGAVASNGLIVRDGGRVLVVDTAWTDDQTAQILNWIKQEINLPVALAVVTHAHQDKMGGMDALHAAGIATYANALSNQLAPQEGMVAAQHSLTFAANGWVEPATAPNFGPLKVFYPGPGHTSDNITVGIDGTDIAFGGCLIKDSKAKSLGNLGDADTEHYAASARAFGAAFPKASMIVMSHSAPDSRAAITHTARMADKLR

| Structure (SMILES) | MIC (Enterobacter cloacae [3]) | MIC (Klebsiella pneumoniae [4]) | MIC (Escherichia coli [5]) | MIC (Escherichia coli [6]) | MIC (Klebsiella pneumoniae [7]) | Ki [8] | Kinetic_solubility [9] | MIC (Klebsiella pneumoniae [10]) | MIC (Enterobacter cloacae [11]) | MIC [12] | MIC [13] | MIC (Pseudomonas aeruginosa) | Drug recovery [14] | Ki ([1]; read-out: Ki) | Ki [2] | Ki [1] |
| --- | --- | --- | --- | --- | --- | --- | --- | --- | --- | --- | --- | --- | --- | --- | --- | --- |
| COc1ccc2c(CP(=O)(O)O)cc(=O)oc2c1 | – | – | – | – | – | – | – | – | – | – | – | – | – | 124 µM | 2.1 µM | – |
| O=c1cc(CP(=O)(O)O)c2c(F)cc(F)cc2o1 | – | – | – | – | – | – | – | – | – | – | – | – | – | – | 3.3 µM | Not Active |
| O=c1cc(CP(=O)(O)O)c2ccccc2[nH]1 | 2 µg/mL | > 128 µg/mL | 2 µg/mL | > 128 µg/mL | – | – | – | > 128 µg/mL | > 128 µg/mL | 32 µg/mL | > 64 µg/mL | > 128 µg/mL | – | 190 µM | 6.4 µM | – |
| Cc1cc(C)c2c(CP(=O)(O)O)cc(=O)oc2c1 | – | – | – | – | – | – | – | – | – | – | – | – | – | 33.8 µM | 0.82 µM | – |
| CC(C)NCC(O)COc1cccc2ccccc12 (stereo not given) [PROPRANOLOL] | – | – | – | – | – | – | – | – | – | – | – | – | 97% | – | – | – |

Now from value to molecule, other results behind:

| MIC (Enterobacter cloacae [3]) | MIC (Klebsiella pneumoniae [4]) | MIC (Escherichia coli [5]) | MIC (Escherichia coli [6]) | MIC (Klebsiella pneumoniae [7]) | Ki [8] | Kinetic_solubility [9] | MIC (Klebsiella pneumoniae [10]) | MIC (Enterobacter cloacae [11]) | MIC [12] | MIC [13] | MIC (Pseudomonas aeruginosa) | Drug recovery [14] | Structure (SMILES) | Ki ([1]; read-out: Ki) | Ki [2] | Ki [1] |
| --- | --- | --- | --- | --- | --- | --- | --- | --- | --- | --- | --- | --- | --- | --- | --- | --- |
| 2 µg/mL | > 128 µg/mL | 2 µg/mL | > 128 µg/mL | 1 µg/mL (≈ 3.74 µM) | 2.2 µM | 193 µM | > 128 µg/mL | > 128 µg/mL | 64 µg/mL | > 64 µg/mL | > 128 µg/mL | – | Cc1cc(C)c2c(CP(=O)(O)O)cc(=O)[nH]c2c1 | 56.2 µM | 3.4 µM | – |
| – | – | – | – | – | 8.5 µM | – | – | – | – | – | – | – | Cc1cc(F)c2c(CP(=O)(O)O)cc(=O)oc2c1 | 230 µM | 3.3 µM | – |
| 2 µg/mL | > 128 µg/mL | 2 µg/mL | > 128 µg/mL | – | – | – | > 128 µg/mL | > 128 µg/mL | 32 µg/mL | – | > 128 µg/mL | – | Cc1cc(Br)c2c(CP(=O)(O)O)cc(=O)oc2c1 | 34.2 µM | 1.2 µM | – |
